Common to all, as to type: functional, organism-based
One assay has as its system Escherichia coli. Put plainly: Antibacterial activity against Escherichia coli ATCC 35218 after 24 hrs by MTT method. The following applies: ATCC 35218, 24 h. The method in brief:
(§1)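 Broth assay in Mueller-Hinton liquid medium. Compounds dissolved in DMSO (stock 50 μg/mL) and serially diluted into the medium. Inoculum approx. 10^5 cfu/mL, incubated 37 °C for 24 h. Afterwards MTT (2 mg/mL in 0.01 mol/L PBS, pH 7.4) added, 4-5 h at room temperature. Dye extracted with isopropanol containing 5% 1 mol/L HCl for 12 h, OD read at 570 nm. IC50 derived colorimetrically.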
In general terms: Tetrazolium dyes change colour on reduction, which living cells bring about.

In a further assay the test system is Bacillus subtilis. The assay is described as follows: Antibacterial activity against Bacillus subtilis ATCC 6633 after 24 hrs by MTT method. The following applies: ATCC 6633, 24 h. Put shortly: as §1
In another assay the test system is Staphylococcus aureus. Put plainly: Antibacterial activity against Staphylococcus aureus ATCC 6538 after 24 hrs by MTT method. The following applies: ATCC 6538, 24 h. The method in brief: as §1
The subject of another assay is Pseudomonas aeruginosa. The assay is described as follows: Antibacterial activity against Pseudomonas aeruginosa ATCC 13525 after 24 hrs by MTT method. The following applies: ATCC 13525, 24 h. The method in brief:
as §1

≈ marks a conversion by molar mass, not a printed value.

As a reminder, the IC50 is the concentration that inhibits the measured activity by half. Higher therefore signals weaker potency in that assay.

With `O=C(O)[C@@H]1CSC(c2cc(Cl)ccc2O)N1` (mixture of isomers), the IC50 in the assay with Escherichia coli turned out to be 12.5 µg/mL; in the assay with Bacillus subtilis, 12.5 µg/mL; in the assay with Staphylococcus aureus, 6.25 µg/mL; in the assay with Pseudomonas aeruginosa, 3.12 µg/mL.
Turning to `CC1(C)S[C@@H]2[C@H](NC(=O)Cc3ccccc3)C(=O)N2[C@H]1C(=O)O` [PENICILLIN G], the IC50 came out at 6.25 µg/mL (≈ 18.7 µM) in the assay on Escherichia coli, 1.56 µg/mL (≈ 4.67 µM) in the assay with Bacillus subtilis, 1.56 µg/mL (≈ 4.67 µM) in the assay on Staphylococcus aureus and 6.25 µg/mL (≈ 18.7 µM) in the assay with Pseudomonas aeruginosa.
Turning to `CC(C)(C)OC(=O)N1C(c2cc(Br)ccc2O)SC[C@H]1C(=O)O` (mixture of isomers), the IC50 in the assay on Escherichia coli amounted to 1.56 µg/mL; in the assay on Bacillus subtilis, 1.56 µg/mL; in the assay with Staphylococcus aureus, 1.56 µg/mL; in the assay on Pseudomonas aeruginosa, 0.78 µg/mL.
With `O=C(O)[C@@H]1CSC(c2ccc(O)cc2)N1` (mixture of isomers), the IC50 with Escherichia coli is more than 50 µg/mL; with Bacillus subtilis, 25 µg/mL; with Staphylococcus aureus, more than 50 µg/mL; in the assay on Pseudomonas aeruginosa it was 25 µg/mL.
Consider `COc1ccc(C2N[C@H](C(=O)O)CS2)cc1` (mixture of isomers), for which the IC50 in the assay on Escherichia coli is more than 50 µg/mL; in the assay on Bacillus subtilis, 12.5 µg/mL; in the assay on Staphylococcus aureus, 25 µg/mL; in the assay on Pseudomonas aeruginosa, more than 50 µg/mL.
For the compound `CC(C)(C)c1cc(C2N[C@H](C(=O)O)CS2)cc(C(C)(C)C)c1O` (mixture of isomers), the IC50 with Escherichia coli amounted to 25 µg/mL; in the assay on Bacillus subtilis it was 25 µg/mL; with Staphylococcus aureus, 12.5 µg/mL; with Pseudomonas aeruginosa it was 25 µg/mL.
Take `O=C(O)[C@@H]1CSC(c2ccccc2)N1` (mixture of isomers): the IC50 in the assay on Escherichia coli is 25 µg/mL; in the assay on Bacillus subtilis it was 3.12 µg/mL; in the assay on Staphylococcus aureus, 12.5 µg/mL; in the assay with Pseudomonas aeruginosa, more than 50 µg/mL.
For `CC(C)(C)OC(=O)N1C(c2cc(C(C)(C)C)c(O)c(C(C)(C)C)c2)SC[C@H]1C(=O)O` (mixture of isomers), in that order: 0.69 µg/mL, 0.39 µg/mL, 1.56 µg/mL and 0.39 µg/mL.
As to `NC[C@H]1O[C@H](O[C@H]2[C@H](O)[C@@H](O[C@H]3O[C@H](CO)[C@@H](O)[C@H](N)[C@H]3O)[C@H](N)C[C@@H]2N)[C@H](N)[C@@H](O)[C@@H]1O` [BEKANAMYCIN], the IC50 came to 3.12 µg/mL (≈ 6.46 µM) in the assay on Escherichia coli, 0.39 µg/mL (≈ 0.807 µM) with Bacillus subtilis, 1.56 µg/mL (≈ 3.23 µM) with Staphylococcus aureus and 3.12 µg/mL (≈ 6.46 µM) in the assay with Pseudomonas aeruginosa.
Consider `CC(C)(C)OC(=O)N1C(c2ccc(O)cc2)SC[C@H]1C(=O)O` (mixture of isomers), for which the IC50 in the assay with Escherichia coli was determined as 0.78 µg/mL; in the assay on Bacillus subtilis it was 0.39 µg/mL; with Staphylococcus aureus it was 3.12 µg/mL; with Pseudomonas aeruginosa, 0.39 µg/mL.
In the case of `CC(C)(C)OC(=O)N1C(c2cc(Br)cc(Br)c2O)SC[C@H]1C(=O)O` (mixture of isomers), the IC50 with Escherichia coli is 0.78 µg/mL; in the assay with Bacillus subtilis, 3.12 µg/mL; in the assay on Staphylococcus aureus, 1.56 µg/mL; in the assay on Pseudomonas aeruginosa, 0.39 µg/mL.
For `CC(C)(C)OC(=O)N1C(c2cc(F)ccc2O)SC[C@H]1C(=O)O` (mixture of isomers), in that order: 0.78 µg/mL, 0.39 µg/mL, 0.39 µg/mL and 0.195 µg/mL.
For the compound `CC(C)(C)OC(=O)N1C(c2cc(Cl)ccc2O)SC[C@H]1C(=O)O` (mixture of isomers), the IC50 in the assay with Escherichia coli is 1.56 µg/mL; in the assay with Bacillus subtilis, 1.56 µg/mL; in the assay on Staphylococcus aureus, 1.56 µg/mL; in the assay on Pseudomonas aeruginosa it was 0.39 µg/mL.
Consider `CC(C)(C)OC(=O)N1C(c2ccc(Br)cc2)SC[C@H]1C(=O)O` (mixture of isomers), for which the IC50 in the assay with Escherichia coli amounted to 0.39 µg/mL; in the assay on Bacillus subtilis, 3.12 µg/mL; with Staphylococcus aureus, 3.12 µg/mL; in the assay on Pseudomonas aeruginosa it was 0.39 µg/mL.
With `O=C(O)[C@@H]1CSC(c2cc(Br)cc(Br)c2O)N1` (mixture of isomers), the IC50 was 12.5 µg/mL with Escherichia coli, 12.5 µg/mL in the assay with Bacillus subtilis, more than 50 µg/mL in the assay with Staphylococcus aureus and 25 µg/mL with Pseudomonas aeruginosa.
Take `CC(C)(C)OC(=O)N1C(c2ccccc2)SC[C@H]1C(=O)O` (mixture of isomers): the IC50 is 0.39 µg/mL in the assay with Escherichia coli, 3.12 µg/mL in the assay on Bacillus subtilis, 0.78 µg/mL in the assay with Staphylococcus aureus and 0.78 µg/mL in the assay with Pseudomonas aeruginosa.
Turning to `COc1ccc(C2SC[C@@H](C(=O)O)N2C(=O)OC(C)(C)C)cc1` (mixture of isomers), the IC50 with Escherichia coli is 0.78 µg/mL; in the assay with Bacillus subtilis, 3.12 µg/mL; with Staphylococcus aureus it was 1.56 µg/mL; in the assay with Pseudomonas aeruginosa, 0.39 µg/mL.
For `O=C(O)[C@@H]1CSC(c2cc(F)ccc2O)N1` (mixture of isomers), in that order: 12.5 µg/mL, 3.12 µg/mL, 6.25 µg/mL and 1.56 µg/mL.
As for `O=C(O)[C@@H]1CSC(c2cc(Br)ccc2O)N1` (mixture of isomers), the IC50 was determined as 25 µg/mL in the assay with Escherichia coli, 12.5 µg/mL in the assay on Bacillus subtilis, 12.5 µg/mL in the assay with Staphylococcus aureus and 6.25 µg/mL in the assay on Pseudomonas aeruginosa.

(Values after ChEMBL document CHEMBL1154157, “Synthesis, structure and structure-activity relationship analysis of 3-tert-butoxycarbonyl-2-arylthiazolidine-4-carboxylic acid derivatives as potential antibacterial agents” (Eur J Med Chem, 2009).)
